# Cl transport mod: modulates chloride dependent transport by human KCC2; Q9H2X9; B-score of Tl+ flux slope (higher = more flux/activation; lower = inhibition) at 10 µM; actives 2.2% (n = 190,000); KCC2 cells, thallium flux FluoZin-2 fluorescence;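 active means thallium flux slope and its plate-corrected score both differing from the plate sample mean at a set confidence after two filtering rounds, in either direction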;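 further: slope of fluorescence scaled to starting intensity during 10 to 20 s after thallium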
# Diaphorase inh: inhibits diaphorase or chemically oxidizes, flagging diaphorase assay artifacts; actives 0.69% (n = 190,000); inhibition, % at 20 µM; diaphorase resazurin-to-resorufin fluorescence, NADH, 16 min; bacterial (C. kluyveri) enzyme, not human;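 active means primary screen inhibition at 20 µM above a set limit, cut at about 50% in these data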;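 further: plate controls were DMSO with full reaction for no effect and wells lacking NADH for full effect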
#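 Assay system: diaphorase enzyme from Clostridium kluyveri. Quantity: enzyme working solution with 0.14 U/mL diaphorase. Schedule: reaction incubation of 16 min at room temperature. Technique: resorufin fluorescence, excitation 544 nm, emission 590 nm. Controls: No-NADH positive control and DMSO neutral control.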
# ROMK primary: human ROMK K+ channel modulation, primary screen; P48048; actives 2% (n = 130,000); AID 1918; B-score at 10 µM; Tet-inducible ROMK, thallium flux fluorescence; actives lie on both sides;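 active means signal ratio slope over the read window, or its plate-corrected B-score, at least 3 SD from the plate mean, either direction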;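 further: B-score of the F/F0 ratio slope over 7 to 12 s after thallium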
# Target sequence (P48048 whole entry, looked up): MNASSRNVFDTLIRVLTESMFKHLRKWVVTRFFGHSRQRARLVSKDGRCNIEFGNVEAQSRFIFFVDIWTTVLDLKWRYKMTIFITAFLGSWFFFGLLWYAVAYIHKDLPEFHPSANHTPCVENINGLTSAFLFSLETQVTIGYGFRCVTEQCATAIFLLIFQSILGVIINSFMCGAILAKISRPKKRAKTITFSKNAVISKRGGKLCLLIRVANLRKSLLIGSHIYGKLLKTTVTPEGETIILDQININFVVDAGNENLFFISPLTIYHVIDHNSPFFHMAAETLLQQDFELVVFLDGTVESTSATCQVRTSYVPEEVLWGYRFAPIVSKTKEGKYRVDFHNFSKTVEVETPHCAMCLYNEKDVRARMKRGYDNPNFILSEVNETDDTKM
# L major viab: Leishmania major promastigote growth inhibition; Leishmania major promastigotes, resazurin fluorescence viability; AID 1063; inhibition, % at 10 µM; actives 9% (n = 200,000); in the data active means inhibition above about 50%;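 further: promastigotes grown with compound for 44 hours at 28 °C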
# Diaph act CS: activates diaphorase or chemically reduces, flagging diaphorase assay artifacts; Diaphorase/resazurin coupled assay, resorufin fluorescence, 16 min; active compounds read high; 1 = vehicle wells, 0 = NADH-free wells; activation factor at 20 µM; actives 0.005% (n = 190,000); AID 1229;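 active means diaphorase activity raised at least twofold by the compound at 20 µM; inactive means activation factor below 2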
#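 Test system: Clostridium kluyveri diaphorase, purified enzyme. Buffer or medium: 50 mM HEPES pH 7.4 buffer plus MgCl2 and Tween 20. Also added: 0.114 mM NADH and 0.1 mM resazurin, final amounts. Dosing: compound 20 µM once, DMSO 1%. Schedule: 16 min enzyme reaction, ambient temperature. Detection: fluorescence of resorufin, 544 nm excitation, 590 nm emission.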
# WT yeast gro inh: growth inhibition of WT yeast, mitochondrial fusion screen. mitochondrial fusion phenotypic screen, WT strain. inhibition, % at 10 µM. actives 2.1% (n = 190,000). AID 1362; in the data active means inhibition above about 58%; tested in S. cerevisiae
# The depositor's hits bear a star; . = not tested or not shown. Compounds with a hit are over-represented: about 12% of the library has one in this group of screens.
SMILES,Cl transport mod,Diaphorase inh,ROMK primary,L major viab,Diaph act CS,WT yeast gro inh
Cc1ccc(S(=O)(=O)NCc2ccco2)c(C)c1C,0.104,23.4,.,-8.7,0.8,73.9*
CCOc1ccc(CNCc2cccnc2)cc1,0.252,4.4,0.189,89.5*,1,-8.4
O=S(=O)(c1ccc(-c2nnc(SCc3ccccc3)o2)cc1)N1CCCC1,-0.216,13.7,-1.47,84.7*,0.9,11.5
O=C(O)C1CCN(c2ccc(Cl)nn2)CC1,1.41,2.2,.,-5.1,1,-6.4
CC(=O)c1cccc(Nc2cc(C)nc3ccc(C)cc23)c1,-1.47,.,.,.,.,.
O=C(NNC(=O)c1cccc(Br)c1)Nc1ccc(Cl)cc1,0.449,-10.7,0.193,-1.1,1.1,7.6
Cc1ccc([N+](=O)[O-])cc1S(=O)(=O)NCCc1c(C)[nH]c2ccccc12,1.28,21.9,-0.209,95.9*,0.8,1.8
CCN(CC)c1ccc(/C=N/NC(=O)c2ccco2)c(O)c1,-0.627,.,1.88,.,.,.
CCCNC(=O)c1ccc(CN2CCc3ccccc3C2)cc1,-0.531,8.6,-0.84,55.6*,0.9,1.1
Fc1ccc(-c2nnc(-n3nnc4ccccc43)c3ccccc23)cc1,0.843,.,.,-0.6,.,.
CS(=O)(=O)N(CC(=O)NCC1CCCO1)c1ccc(F)c(Cl)c1 (centres undefined),0.693,6.6,0.0225,-6.9,0.9,-3.3
CC(C)Oc1ccc(N2CC(C(=O)NC3=NCCS3)CC2=O)cc1 (centres undefined),-0.107,2.4,-0.0866,-5.1,1,11.3
COc1cccc(OC)c1OCCCCN1CCC(Cc2ccccc2)CC1,-1.76,11.0,-3.5,89.2*,0.9,11.6
COc1cccc2cc(C(C)N(CCCN3CCOCC3)C(=S)Nc3c(C)cccc3C)oc12 (centres undefined),-0.647,8.1,.,53.3*,0.9,5.4
COc1ccc(OCCSc2nnc(C)n2-c2ccccc2)cc1,-0.0603,13.6,-0.97,-1.7,0.9,-11.4
CCCCCC/C=C/c1ccc(OC)c([C@H]2[C@H]3C=CC[C@@H](C)[C@@H]3C(=O)N2Cc2ccccc2)c1,-0.0278,.,.,.,.,.
COc1ccc(N2CCN(c3ccc(NC(=O)C4CCCCC4)cc3C#N)CC2)cc1,-1.02,0.1,.,-3.8,1,-2.0
Fc1ccc(NC(=S)NC2CC3CCCC(C2)N3Cc2cccs2)cc1 (centres undefined),.,.,-2.71,93.9*,.,1.0
CCOc1ccc(Cl)cc1CN1CCOCC1,.,-0.7,0.219,3.9,1,-26.4
COc1ncccc1-c1nnn(-c2ccccc2)n1,-0.706,18.2,.,-1.7,0.8,10.9
COCCCN(CC(=O)Nc1ccc(N2CCOCC2)cc1)S(=O)(=O)c1ccc(Cl)cc1,0.89,11.8,1.72,3.3,0.9,-12.6
Cc1nnc(SCC(=O)Nc2sc3c(c2C(=O)c2ccccc2)CCCC3)s1,-1.02,19.2,.,89.0*,0.8,28.2
CCOC(=O)c1sc2nc(NC(=O)c3cccs3)sc2c1C,.,.,.,.,.,12.6
Cc1nc2ncnn2c(C)c1C/C=C/c1ccccc1,-2.42,-1.9,-0.0661,-11.2,1,-24.4
Cc1ccc2[nH]c(CN3CCC(CO)(CC4CCCCO4)CC3)c(C)c2c1 (centres undefined),-0.525,12.1,-0.721,34.3,0.9,17.6
SMILES,Cl transport mod,Diaphorase inh,ROMK primary,L major viab,Diaph act CS,WT yeast gro inh
O=C1/C(=C/c2ccco2)CCc2ccccc21,-0.121,24.4,-0.687,-4.6,0.8,4.2
CCOC(=O)c1cc2[nH]c3ccccc3c2[n+](-c2ccc([N+](=O)[O-])cc2)c1N,-0.249,15.2,-0.729,9.5,0.8,16.2
CC1(C)Cc2nc3oc4c(NCCCN5CCOCC5)ncnc4c3cc2CO1,-1.32,.,.,.,.,.
Oc1ccc(NCc2ccccc2OCc2ccccc2F)cc1,-1.76,35.9,0.493,100.0*,0.6,15.7
O=C(c1nn2c(C(F)(F)F)cc(-c3cccs3)nc2c1Br)N1CCCc2ccccc21,-1.8,13.4,0.715,69.5*,0.9,-5.9
O=C(Cc1ccccc1)NNc1c2ccccc2nc2ccccc12,0.188,20.9,-0.136,31.2,0.8,59.4*
CCCC(=O)NC(c1ccc(OC)c(OC)c1)c1cc(Cl)c2cccnc2c1O (centres undefined),0.75,35.4,0.387,98.6*,0.6,-1.5
CCCS(=O)(=O)c1c(S(=O)(=O)CCC)c2cc(CC)ccn2c1C(=O)OC,0.0924,4.0,-0.403,15.6,1,70.3*
CCOc1ccc(OCC)c(S(=O)(=O)n2cc(C)nc2CC)c1,.,-2.3,0.913,98.7*,1,8.0
CCNc1nc(NCc2ccccc2)nc(SCC(=O)Nc2ccccc2)n1,-1.8,15.9,.,16.7,0.8,-0.9
O=C(O)c1ccc(NS(=O)(=O)c2cc(Cl)ccc2Cl)cc1,0.841,-0.7,0.624,94.5*,1,3.5
CCOC(=O)c1ccc(NC(=S)N(CCCN2CCCC2)Cc2cccs2)cc1,-0.817,8.3,-1.01,81.7*,0.9,-14.0
CN(C1CCCC1)C1CCN(C(=O)CNC(=O)/C=C/c2cccc(C(F)(F)F)c2)CC1,0.0157,-7.0,-1.49,76.3*,1.1,3.5
CSc1ccc(CN2CCN(CC=C(C)C)C(CCO)C2)cc1 (centres undefined),0.14,4.3,-0.753,64.6*,1,8.2
CCOC(=O)C1CCN(CC(=O)Nc2cc(C)nn2-c2nc3ccccc3s2)CC1,0.00554,23.1,-0.0538,5.5,0.8,73.5*
O=S(=O)(Nc1ccc(O)c(CN2CCCCC2)c1)c1ccccc1,0.755,13.7,-1.23,99.4*,0.9,7.6
Cc1ccccc1C(=O)Nc1ccc2nc3n(c(=O)c2c1)CCC3,1.29,14.0,.,4.7,0.9,8.7
O=C(Nc1ccccc1)C12CC3CC(C1)CC(n1cnc([N+](=O)[O-])n1)(C3)C2,0.0256,18.2,.,71.7*,0.8,4.3
O=c1c2cc(N3CCOCC3)ccc2[nH]c(=S)n1CCN1CCCC1,0.144,6.5,0.0215,14.8,0.9,-3.2
O=C(NC(=S)N1CCc2ccccc21)c1ccccc1Br,60.3*,-2.7,.,-3.6,1,50.6
Cc1cc(C(=O)Nn2c(C)nc3ccccc3c2=O)ccc1[N+](=O)[O-],0.369,3.2,0.582,-10.6,1,12.5
CC1(C(=O)N2CC3(CC(c4cccc(NC(=O)CC(c5ccccc5)c5ccccc5)c4)=NO3)C[C@@H]2C(N)=O)CC1 (some centres undefined),-0.386,.,.,.,.,.
OC1CCN(c2c3c(nc4cc(-c5cccc(F)c5)nn24)CCCC3)CC1,-2.2,6.1,.,12.9,0.9,23.0
Cc1cc(C)c2sc(N(CCN(C)C)C(=O)c3c(F)cccc3F)nc2c1,-0.316,9.1,-0.459,25.5,0.9,61.9*
O=c1oc2ccccc2c(Nc2cccc3cccnc23)c1[N+](=O)[O-],-1.59,28.6,0.00451,8.7,0.7,-30.4
COc1cc(/C=C/C(=O)Nc2ccc(N3CCCCC3)c(S(=O)(=O)Nc3ccccc3Cl)c2)cc(OC)c1OC,1.71,10.5,-0.459,53.2*,0.9,8.8
CC(C)C(=O)Nc1ncc(Cc2cccc(Cl)c2)s1,-1.95,23.0,0.352,37.4,0.8,-2.0
COc1ccc(CNC(=O)COC(=O)c2ccco2)cc1,-0.0729,3.7,0.173,-0.4,1,-3.6
OCC1(O)OC[C@@H](O)[C@H]1O (some centres undefined),0.313,.,.,.,.,.

# Assay outcomes (PubChem BioAssay)
